{
  "source": "PubChem BioAssay AID489000",
  "about": "(The Scripps Research Institute Molecular Screening Center, 2010)",
  "target": "Epstein-Barr virus nuclear antigen 1 (EBNA-1) DNA-binding domain",
  "experiment": "EBNA-1 DNA-binding inhibitor potency, late-stage follow-up, biochemical, fluorescence polarization, dose response, powder samples (AID 489000)",
  "conditions": "Recombinant EBNA-1 DBD, Cy5-DNA fluorescence polarization",
  "method_in_brief": "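Assay system: E. coli-expressed EBNA-1 DBD protein. Medium: Tris pH 7.4 buffer with 200 mM NaCl, DTT, BSA. Schedule: Protein-probe preincubation 30 min, compound exposure 1 h, room temperature. Measured by: fluorescence polarization, 620 nm excitation, 688 nm emission. Measure: percent inhibition between controls, IC50 from four-parameter sigmoidal fit.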",
  "note": "The source made the active and inactive calls.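 Rule for the calls: active = IC50 for blocking EBNA-1 binding to its DNA probe at or below 10 µM; inactive = the rest.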",
  "data": [
    {"compound": "Cc1cc(C(=O)CSc2nnnn2C)c(C)n1CC1CCCO1", "note": "(centres undefined)", "values": [
      {"measurement": "IC50", "result": "> 148 µM (inactive)"}
    ]},
    {"compound": "COc1ccc(-n2nnnc2SCC(=O)c2cc(C)n(CC3CCCO3)c2C)cc1", "note": "(centres undefined)", "values": [
      {"measurement": "IC50", "result": "> 16.4 µM (inactive)"}
    ]},
    {"compound": "Cc1ccc(C(=O)Nc2nc3cc(F)ccc3s2)cc1C", "values": [
      {"measurement": "IC50", "result": "> 148 µM (inactive)"}
    ]},
    {"compound": "Cc1ccc(C(=O)Nc2nc3cc(Br)ccc3s2)cc1C", "values": [
      {"measurement": "IC50", "result": "> 148 µM (inactive)"}
    ]},
    {"compound": "COc1ccc2nc(NC(=O)c3ccc(C)c(C)c3)sc2c1", "values": [
      {"measurement": "IC50", "result": "> 148 µM (inactive)"}
    ]},
    {"compound": "Cc1cc(C(=O)CSc2nnnn2-c2ccc(Cl)cc2)c(C)n1CC1CCCO1", "note": "(centres undefined)", "values": [
      {"measurement": "IC50", "result": "> 148 µM (inactive)"}
    ]},
    {"compound": "Cc1cc(C(=O)CSc2nnnn2C2CC2)c(C)n1CC1CCCO1", "note": "(centres undefined)", "values": [
      {"measurement": "IC50", "result": "inactive"}
    ]},
    {"compound": "CS(=O)(=O)c1ccc2nc(NC(=O)c3ccccc3F)sc2c1", "values": [
      {"measurement": "IC50", "result": "> 148 µM (inactive)"}
    ]},
    {"compound": "COc1ccccc1C(=O)Nc1nc2ccc(S(C)(=O)=O)cc2s1", "values": [
      {"measurement": "IC50", "result": "> 148 µM (inactive)"}
    ]},
    {"compound": "Cc1ccccc1-n1nnnc1SCC(=O)c1cc(C)n(CC2CCCO2)c1C", "note": "(centres undefined)", "values": [
      {"measurement": "IC50", "result": "> 148 µM (inactive)"}
    ]},
    {"compound": "Cc1cc(C(=O)CSc2nnnn2-c2cccc(F)c2)c(C)n1CC1CCCO1", "note": "(centres undefined)", "values": [
      {"measurement": "IC50", "result": "> 148 µM (inactive)"}
    ]},
    {"compound": "CCn1c(C)cc(C(=O)CSc2nnnn2-c2ccccc2)c1C", "values": [
      {"measurement": "IC50", "result": "> 148 µM (inactive)"}
    ]},
    {"compound": "Cc1cccc(-n2nnnc2SCC(=O)c2cc(C)n(CC3CCCO3)c2C)c1", "note": "(centres undefined)", "values": [
      {"measurement": "IC50", "result": "> 148 µM (inactive)"}
    ]},
    {"compound": "Cc1ccccc1C(=O)Nc1nc2ccc(S(C)(=O)=O)cc2s1", "values": [
      {"measurement": "IC50", "result": "> 148 µM (inactive)"}
    ]},
    {"compound": "CS(=O)(=O)c1ccc2nc(NC(=O)c3ccc(Cl)cc3)sc2c1", "values": [
      {"measurement": "IC50", "result": "inactive"}
    ]},
    {"compound": "O=C(CSc1nnnn1-c1ccccc1)c1ccn(CC2CCCO2)c1", "note": "(centres undefined)", "values": [
      {"measurement": "IC50", "result": "> 148 µM (inactive)"}
    ]},
    {"compound": "Cc1ccc(C(=O)Nc2nc3ccc(S(C)(=O)=O)cc3s2)cc1", "values": [
      {"measurement": "IC50", "result": "> 148 µM (inactive)"}
    ]},
    {"compound": "COc1ccc2sc(NC(=O)c3ccc(C)c(C)c3)nc2c1", "values": [
      {"measurement": "IC50", "result": "> 148 µM (inactive)"}
    ]},
    {"compound": "Cc1cccc(C(=O)Nc2nc3ccc(S(C)(=O)=O)cc3s2)c1", "values": [
      {"measurement": "IC50", "result": "inactive"}
    ]},
    {"compound": "COCCn1c(C)cc(C(=O)CSc2nnnn2-c2ccccc2)c1C", "values": [
      {"measurement": "IC50", "result": "> 148 µM (inactive)"}
    ]},
    {"compound": "COc1ccc(C(=O)Nc2nc3ccc(S(C)(=O)=O)cc3s2)cc1", "values": [
      {"measurement": "IC50", "result": "inactive"}
    ]},
    {"compound": "Cc1cc(C(=O)CSc2nnnn2-c2ccccc2)c(C)n1C", "values": [
      {"measurement": "IC50", "result": "inactive"}
    ]},
    {"compound": "Cc1cc(C(=O)CSc2nnnn2-c2ccccc2)c(C)n1Cc1cccs1", "values": [
      {"measurement": "IC50", "result": "> 148 µM (inactive)"}
    ]},
    {"compound": "COc1cccc(C(=O)Nc2nc3ccc(S(C)(=O)=O)cc3s2)c1", "values": [
      {"measurement": "IC50", "result": "inactive"}
    ]},
    {"compound": "Cc1ccc(C(=O)Nc2nc3ccc(Br)cc3s2)cc1C", "values": [
      {"measurement": "IC50", "result": "> 148 µM (inactive)"}
    ]},
    {"compound": "COc1cccc2sc(NC(=O)c3ccc(C)c(C)c3)nc12", "values": [
      {"measurement": "IC50", "result": "> 148 µM (inactive)"}
    ]},
    {"compound": "CS(=O)(=O)c1ccc2nc(NC(=O)c3cccc(Cl)c3)sc2c1", "values": [
      {"measurement": "IC50", "result": "> 148 µM (inactive)"}
    ]},
    {"compound": "CS(=O)(=O)c1ccc2nc(NC(=O)c3cccc(F)c3)sc2c1", "values": [
      {"measurement": "IC50", "result": "> 148 µM (inactive)"}
    ]},
    {"compound": "CS(=O)(=O)c1ccc2nc(NC(=O)c3ccccc3Cl)sc2c1", "values": [
      {"measurement": "IC50", "result": "> 148 µM (inactive)"}
    ]}
  ]
}
